An excerpt weighted towards active compounds, which were near 2% of everything screened.
IMP-1 inh-1 – inhibitors of Pseudomonas aeruginosa IMP-1 metallo-beta-lactamase | purified IMP-1, nitrocefin hydrolysis, epi-absorbance fluorescence | inhibition, % at 5.6 µM | 0.45% of 290,000 active;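 active = inhibition above the mean plus 3 SD of all compounds in the same screening run, cut at about 4.5% in these data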
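System: purified IMP-1; amount: IMP-1 0.2 nM before substrate addition; compound: single dose, 5.6 µM; times: 25 °C, 15 min preincubation, 25 min reaction; signal: Epi-absorbance via hydrolysed-nitrocefin quenching of white-plate fluorescence, 480/530 nm, EDTA stop; benchmarks: DMSO with and without IMP-1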
PvdQ acylase – blocks Pseudomonas aeruginosa PvdQ acylase activity; purified PvdQ acylase, fluorescence plate reader; inhibition, % at 10 µM; 0.063% of 340,000 active; AID 488965; in the data active = inhibition above about 30%, passing the limit was not always enough
PLCg1 inh – blocks human PLC-gamma1 enzyme activity | P19174 | purified PLC-gamma1, fluorogenic substrate, fluorescence | inhibition, % at 12.2 µM | 0.84% of 370,000 active; in the data active = inhibition above about 9.5%
PLCb3 inh – blocks human PLC-beta3 enzyme activity; Q01970; Purified PLC-beta3, fluorogenic substrate, fluorescence; inhibition, % at 12.2 µM; 0.18% of 370,000 active; AID 720704; in the data active = inhibition above about 11%
VIM-2 inhibitor – blocks Pseudomonas aeruginosa VIM-2 metallo-beta-lactamase | AID 1527 | 0.89% of 290,000 active | purified VIM-2, nitrocefin hydrolysis, epi-absorbance fluorescence | inhibition, % at 5.6 µM;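 active = inhibition above the mean of all tested compounds plus 3 SD, cutoff set per screening run, cut at about 7.5% in these data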;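 also: red hydrolysis product quenches plate fluorescence so inhibitors raise well fluorescence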
IMP-1 inh-2 – selectivity counter-screen for VIM-2 inhibitors: IMP-1 metallo-beta-lactamase inhibitors. shares compounds with VIM-2 inhibitor. purified IMP-1, nitrocefin hydrolysis, epi-absorbance fluorescence. inhibition, % at 5.6 µM. 1,300 tested, under 10 active. AID 1856; call rule not given here
VIM-2 FRET ctr – counter-screen for VIM-2 inhibitors: epi-absorbance artifacts via FRET; shares compounds with VIM-2 inhibitor; purified VIM-2, CCF2 FRET substrate hydrolysis; inhibition, % at 5.6 µM; 23% of 1,300 active; AID 1857;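 active = inhibition above the mean of all tested compounds plus 3 SD, cut at about 19% in these data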
TEM-1 counter – blocks E. coli TEM-1 beta-lactamase in VIM-2 selectivity screen; AID 1866; shares compounds with VIM-2 inhibitor; 3% of 1,300 active; Purified TEM-1, nitrocefin hydrolysis, epi-absorbance fluorescence; inhibition, % at 5.6 µM;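 active = inhibition above that campaign's mean inhibition plus 3 SD, cut at about 0.46% in these data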
Target sequence (P62593 whole entry, looked up): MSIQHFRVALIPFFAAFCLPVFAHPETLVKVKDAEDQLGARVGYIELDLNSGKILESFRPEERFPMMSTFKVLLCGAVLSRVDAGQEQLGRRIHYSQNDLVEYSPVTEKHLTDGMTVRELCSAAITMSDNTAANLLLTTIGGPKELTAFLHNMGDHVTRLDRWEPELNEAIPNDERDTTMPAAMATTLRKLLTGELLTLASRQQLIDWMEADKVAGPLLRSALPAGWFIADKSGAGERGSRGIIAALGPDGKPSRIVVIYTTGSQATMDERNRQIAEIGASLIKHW
VIM-2 inh conf – confirmation of P. aeruginosa VIM-2 metallo-beta-lactamase inhibitors; shares compounds with VIM-2 inhibitor; purified VIM-2, nitrocefin hydrolysis, epi-absorbance; inhibition, % at 5.6 µM; 96% of 1,300 active; AID 2187;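 active = inhibition of the VIM-2 beta-lactamase enzyme above about 11% from the earlier first-round screen, limit read from the data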
Numbers stand for hits; i = inactive; nt = no result given.

SMILES	IMP-1 inh-1	PvdQ acylase	PLCg1 inh	PLCb3 inh	VIM-2 inhibitor	IMP-1 inh-2	VIM-2 FRET ctr	TEM-1 counter	VIM-2 inh conf
Fc1ccc(-c2ccc(/C=N/n3cnnc3)o2)cc1	i	i	i	i	18	i	i	i	30
COc1ccc(C2NC(=S)N(Cc3ccc(Cl)cc3)C(C)=C2C(C)=O)cc1 (centres undefined)	nt	nt	i	i	nt	nt	nt	nt	nt
CN(CCc1ccccn1)C(=O)Cn1nc(-c2ccccc2)ccc1=O	nt	nt	i	i	nt	nt	nt	nt	nt
Cc1c(C)c2cc(Cl)c(OCC(=O)NCCCn3ccnc3)cc2oc1=O	i	i	i	i	27.9	i	i	i	37.7
COc1ccc(Cl)c2c1[nH]c1nc(SCc3ccccn3)nnc12	i	i	i	i	13.4	i	i	i	21.5
COc1ccc2ccccc2c1C=Nn1c(-c2n[nH]c3c2CCC3)n[nH]c1=S	nt	nt	i	i	nt	nt	nt	nt	nt
CN(C)S(=O)(=O)c1cccc(NC(=S)N/N=C/C2CC=CCC2)c1 (centres undefined)	i	i	i	i	70.8	i	83.4	i	76.3
COc1cccc(OCC(O)CN2CCC(CN3C(=O)c4cccc5cccc(c45)C3=O)CC2)c1 (centres undefined)	i	i	i	i	14	i	i	i	22
O=S1(=O)c2ccc(Br)cc2OC[C@@H](Cc2ccccc2)N1Cc1cn(CCC2OCCCO2)nn1	nt	nt	i	i	nt	nt	nt	nt	nt
COC(=O)CSc1nnc(-c2ccc(NS(=O)(=O)c3ccc(Cl)s3)cc2)o1	nt	nt	i	i	nt	nt	nt	nt	nt
COC(=O)C1CN(Cc2ccc(C)cc2)CCS(=O)(=O)N1Cc1cn(Cc2ccccc2)nn1 (centres undefined)	nt	nt	i	i	nt	nt	nt	nt	nt
CC(=C/c1ccccc1)/C=N/n1c(-c2ccncc2)n[nH]c1=S	i	i	i	i	16.0	i	47.9	i	28.1
CCCCn1c(-c2nn(C)c(C)c2Cl)n[nH]c1=S	i	i	i	i	36	i	66	i	46
O=C(NCCCN1CCCCC1)c1ccc2c(c1)NC(=O)c1ccccc1S2	i	i	i	i	i	nt	nt	nt	nt
Cc1cc(C)cc(N2CCCn3c2nc2c3c(=O)[nH]c(=O)n2C)c1	i	i	nt	nt	i	nt	nt	nt	nt
Cc1cccc(-c2cc3nc(C)cc(NCCCn4ccnc4)n3n2)c1	i	i	i	i	48	i	i	i	60
Fc1ccc(-c2ccc(/C=N\n3cnnc3)o2)cc1Cl	i	i	i	i	45	i	i	i	57
CCn1c(SCC(N)=O)nnc1-c1cc2c(C)nn(-c3ccccc3)c2s1	i	i	i	i	15	i	i	i	27
COC(=O)[C@]12C[C@H](CC(=O)NCC3CCCCC3)C(=O)N(Cc3ccc4c(c3)OCO4)C1=C[C@H](C(C)C)O[C@@H]2C1CC1	nt	nt	i	i	nt	nt	nt	nt	nt
CCCc1nn(C)c2c(=O)[nH]c(-c3cc(S(=O)(=O)N4CCN(C)CC4)ccc3OCC)nc12	i	i	i	i	17.4	i	i	i	25.5
O=C(NC1CCCCN(Cc2cccc(Cl)c2)C1=O)c1cccc2nsnc12 (centres undefined)	nt	nt	i	i	nt	nt	nt	nt	nt
O=C(Cc1c[nH]c2ccccc12)Nc1ccc(Nc2cccnc2)c(-c2cc(F)cc(F)c2)c1	nt	nt	i	i	nt	nt	nt	nt	nt
Cc1cc(C)n2cnnc2n1	i	nt	i	i	i	nt	nt	nt	nt
CCc1cc(-c2n[nH]c(=S)n2-c2cccc(C)c2)cs1	i	i	i	i	i	nt	nt	nt	nt
CC(C)C(=O)Nc1nc(-c2ccc(S(=O)(=O)N3CCOCC3)cc2)cs1	i	i	i	i	i	nt	nt	nt	nt
SMILES	IMP-1 inh-1	PvdQ acylase	PLCg1 inh	PLCb3 inh	VIM-2 inhibitor	IMP-1 inh-2	VIM-2 FRET ctr	TEM-1 counter	VIM-2 inh conf
CCOc1ccc(Nc2ccnc3cc(Cl)ccc23)cc1	i	i	i	i	i	nt	nt	nt	nt
CC(=C/c1ccccc1)/C=N/n1c(C)n[nH]c1=S	i	i	i	i	33.0	i	61.5	i	42.1
CCOC(=O)C(Cc1cc(C(C)=O)ccc1OC(C)C)C(=O)OCC	i	i	i	i	i	nt	nt	nt	nt
CN1CCN(c2ccccc2NC(=O)c2sc3ccccc3c2Cl)CC1	i	i	i	i	16	i	i	i	39
CCCc1cc(NCCCn2ccnc2)n2nc(C)c(-c3ccccc3)c2n1	i	i	i	i	26	i	i	i	47
CCOc1ccc(C(=O)Nc2ccc(N3CCN(C)CC3)cc2)cc1Br	i	i	i	i	24	i	i	i	43

Screens from PubChem.
